From ChEMBL document CHEMBL1131342, “Design, synthesis, and antiviral activity of alpha-nucleosides: D- and L-isomers of lyxofuranosyl- and (5-deoxylyxofuranosyl)benzimidazoles” (J Med Chem, 1998)

What was measured:
Homo sapiens = species on record: Homo sapiens; assay: Compound was evaluated for the cytotoxicity scored on HFF cells at time of HCMV plaque enumeration.; format: functional
Outline: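 Stationary HFF cells not affected by virus, inspected microscopically for visual cytotoxicity at the time of HCMV plaque counting (7 days, 37 °C). Duplicate experiments.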

Human betaherpesvirus 5 [1] = assay: Antiviral activity assayed by ability to inhibit Towne strain of HCMV virus; format: functional, organism-based
Outline: (§1)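 HFF monolayers in 24-well dishes infected with about 100 pfu HCMV/cm² (Towne or AD169). After adsorption, compound in growth medium at four to eight concentrations, duplicate wells, 7 days at 37 °C. Crystal violet stain, microscopic plaques counted, percent reduction vs no drug. IC50 from regression on log concentration; ganciclovir control.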

Human betaherpesvirus 5 [2] = assay: Compound was evaluated for the Antiviral activity against the AD169 strain of HCMV virus.; format: functional, organism-based; outline: as §1
KB = assay: Compound was evaluated for the cytotoxicity by the inhibition of KB cell growth.; format: functional, cell-based; details: Homo sapiens
Outline: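 KB cells plated at 3000–5000 cells/well and incubated overnight. Compound added in quadruplicate at six to eight concentrations, 48 h at 37 °C under CO₂, spanning two population doublings. Ethanol fixation, 0.1% crystal violet stain, dye eluted with acidified ethanol, absorbance at 570 nm. IC50 by regression on log concentration; 2-acetylpyridine thiosemicarbazone control.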

Human betaherpesvirus 5 [3] = assay: Compound was evaluated for its antiviral activity against HCMV virus using Yield reduction assay.
Human alphaherpesvirus 1 [4] = assay: Antiviral activity evaluated by their ability to inhibit the KOS strain of herpes simplex virus type-1 (HSV-1).ELISA was used
Human betaherpesvirus 5 [5] = assay: Compounds was evaluated for the Antiviral activity against the AD169 strain of HCMV virus.; format: functional, organism-based; outline: as §1
Human betaherpesvirus 5 [6] = assay: Compound was evaluated for the Yield reduction assays on HCMV virus,; format: functional
Outline: (§2)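 HFF cells in 96-well plates inoculated with HCMV at moi 0.5–1 pfu/cell. Compound in duplicate at 100 to 0.14 μM (1:3 serial dilutions), 7 days at 37 °C, then one freeze–thaw. Progeny titred by serial 1:3 dilution onto fresh HFF monolayers with plaque counting. IC90 from linear regression vs log concentration; ganciclovir control.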

Human betaherpesvirus 5 [7] = assay: Compound was evaluated for its antiviral activity by its ability to inhibit Towne strain of HCMV virus.The plaque assay was used; format: functional, organism-based; outline: as §1
Human alphaherpesvirus 1 [8] = assay: Antiviral activity against KOS strain of herpes simplex virus type-1 (HSV-1).ELISA was used
Human betaherpesvirus 5 [9] = assay: Compound was evaluated for antiviral activity against HCMV virus using yield reduction assay.; format: functional; outline: as §2
Human alphaherpesvirus 1 [10] = assay: Antiviral activity evaluated by its ability to inhibit the KOS strain of herpes simplex virus type-1 (HSV-1).ELISA was used

| SMILES | IC50 (Homo sapiens) | IC50 (Human betaherpesvirus 5 [1]; Human betaherpesvirus 5) | IC50 (KB) | IC90 (Human betaherpesvirus 5 [3]) | IC50 (Human alphaherpesvirus 1 [4]) | further results |
| --- | --- | --- | --- | --- | --- | --- |
| O=C(O)P(=O)(O)O [FOSCARNET] | > 100 µM |  |  |  |  |  |
| CCCNc1nc2cc(Cl)c(Cl)cc2n1[C@@H]1O[C@@H](CO)[C@@H](O)[C@H]1O | > 100 µM | > 100 µM | > 100 µM | 19 µM | > 100 µM | IC50 (Human betaherpesvirus 5 [2]; Human betaherpesvirus 5): 11 µM |
| CNc1nc2cc(Cl)c(Cl)cc2n1[C@@H]1O[C@H](CO)[C@@H](O)[C@H]1O | > 100 µM | > 100 µM | > 100 µM | > 100 µM | > 100 µM |  |
| CSc1nc2cc(Cl)c(Cl)cc2n1[C@@H]1O[C@H](CO)[C@@H](O)[C@H]1O | > 100 µM | > 100 µM | > 100 µM | > 100 µM | > 100 µM |  |
| C[C@@H]1O[C@@H](n2c(Cl)nc3cc(Cl)c(Cl)cc32)[C@H](O)[C@@H]1O | 32 µM | 0.2 µM | 60 µM | 0.2 µM | 20 µM |  |
| C[C@H]1O[C@@H](n2c(Br)nc3cc(Cl)c(Cl)cc32)[C@H](O)[C@@H]1O | 100 µM | 32 µM | > 100 µM | 12 µM | 50 µM |  |
| OC[C@H]1O[C@@H](n2c(Cl)nc3cc(Cl)c(Cl)cc32)[C@H](O)[C@@H]1O | 190 µM |  | > 100 µM | 3.4 µM | > 100 µM | IC50 (Human betaherpesvirus 5 [1]): 18 µM; IC50 (Human betaherpesvirus 5 [2]; Human betaherpesvirus 5): 2.6 µM; IC50 (Human betaherpesvirus 5 [5]): 1.8 µM; IC90 (Human betaherpesvirus 5 [6]): 1.4 µM |
| OC[C@@H]1O[C@@H](n2c(S)nc3cc(Cl)c(Cl)cc32)[C@H](O)[C@@H]1O | > 100 µM | > 100 µM | > 100 µM | > 100 µM | > 100 µM |  |
| OC[C@H]1O[C@H](n2c(Cl)nc3cc(Cl)c(Cl)cc32)[C@@H](O)[C@H]1O | > 100 µM | 18 µM | > 100 µM | > 100 µM | 90 µM | IC50 (Human betaherpesvirus 5 [2]; Human betaherpesvirus 5): 9 µM |
| C[C@@H]1O[C@@H](n2c(Br)nc3cc(Cl)c(Cl)cc32)[C@H](O)[C@@H]1O | 32 µM | 0.4 µM | 60 µM | 2 µM | > 100 µM |  |
| OC[C@H]1O[C@H](n2c(Br)nc3cc(Cl)c(Cl)cc32)[C@@H](O)[C@H]1O (stereo in doubt; 4a) |  |  |  | 0.8 µM |  | IC50 (Human betaherpesvirus 5 [7]): 2.8 µM; IC50 (Human betaherpesvirus 5 [2]): 0.8 µM; IC50 (Human alphaherpesvirus 1 [8]): > 100 µM |
| OC[C@H]1O[C@H](n2c(Br)nc3cc(Cl)c(Cl)cc32)[C@@H](O)[C@H]1O (stereo in doubt; 4b) | > 100 µM | 6 µM | > 100 µM |  |  | IC50 (Human betaherpesvirus 5 [2]): 4.2 µM; IC90 (Human betaherpesvirus 5 [9]): 65 µM; IC50 (Human alphaherpesvirus 1 [10]): 50 µM |
| CCCNc1nc2cc(Cl)c(Cl)cc2n1[C@@H]1O[C@H](C)[C@@H](O)[C@H]1O | > 100 µM | 10 µM |  | 2 µM |  |  |
| CCCNc1nc2cc(Cl)c(Cl)cc2n1[C@@H]1O[C@@H](C)[C@@H](O)[C@H]1O | 100 µM | 32 µM | 65 µM | 2.8 µM | > 100 µM |  |
| CCCNc1nc2cc(Cl)c(Cl)cc2n1[C@@H]1O[C@H](CO)[C@@H](O)[C@H]1O | > 100 µM | 60 µM | > 100 µM | 17 µM | > 100 µM | IC50 (Human betaherpesvirus 5 [2]; Human betaherpesvirus 5): 32 µM |
| OC[C@H]1O[C@@H](n2c(S)nc3cc(Cl)c(Cl)cc32)[C@H](O)[C@@H]1O | > 100 µM | > 100 µM | > 100 µM | > 100 µM | > 100 µM |  |
| C[C@H]1O[C@@H](n2c(Cl)nc3cc(Cl)c(Cl)cc32)[C@H](O)[C@@H]1O | 45 µM | 32 µM | 75 µM | 8 µM | 60 µM |  |
| CNc1nc2cc(Cl)c(Cl)cc2n1[C@@H]1O[C@@H](CO)[C@@H](O)[C@H]1O | > 100 µM | > 100 µM | > 100 µM |  | > 100 µM |  |
| CSc1nc2cc(Cl)c(Cl)cc2n1[C@@H]1O[C@@H](CO)[C@@H](O)[C@H]1O | > 100 µM | > 100 µM | > 100 µM |  | > 100 µM |  |
| Nc1nc2c(ncn2COC(CO)CO)c(=O)[nH]1 [GANCICLOVIR] | > 100 µM |  | > 100 µM |  |  | IC90 (Human betaherpesvirus 5 [6]): 1.6 µM |
